According to ChEMBL document CHEMBL1154352, “Toll-like receptor 7 selective synthetic oligoribonucleotide agonists: synthesis and structure-activity relationship studies” (J Med Chem, 2009):
Calls of active or inactive are those of the source. No cut-off for these calls is given here.

How the values were obtained:
[1] = molecular target: T1, Toll-like receptor 9 (Mus musculus) (UniProt Q9EQU3); test: Activation of mouse TLR9 expressed in HEK293 assessed as induction of NF-kappaB activity reporter gene assay; format: cell-based
T1 sequence (whole entry): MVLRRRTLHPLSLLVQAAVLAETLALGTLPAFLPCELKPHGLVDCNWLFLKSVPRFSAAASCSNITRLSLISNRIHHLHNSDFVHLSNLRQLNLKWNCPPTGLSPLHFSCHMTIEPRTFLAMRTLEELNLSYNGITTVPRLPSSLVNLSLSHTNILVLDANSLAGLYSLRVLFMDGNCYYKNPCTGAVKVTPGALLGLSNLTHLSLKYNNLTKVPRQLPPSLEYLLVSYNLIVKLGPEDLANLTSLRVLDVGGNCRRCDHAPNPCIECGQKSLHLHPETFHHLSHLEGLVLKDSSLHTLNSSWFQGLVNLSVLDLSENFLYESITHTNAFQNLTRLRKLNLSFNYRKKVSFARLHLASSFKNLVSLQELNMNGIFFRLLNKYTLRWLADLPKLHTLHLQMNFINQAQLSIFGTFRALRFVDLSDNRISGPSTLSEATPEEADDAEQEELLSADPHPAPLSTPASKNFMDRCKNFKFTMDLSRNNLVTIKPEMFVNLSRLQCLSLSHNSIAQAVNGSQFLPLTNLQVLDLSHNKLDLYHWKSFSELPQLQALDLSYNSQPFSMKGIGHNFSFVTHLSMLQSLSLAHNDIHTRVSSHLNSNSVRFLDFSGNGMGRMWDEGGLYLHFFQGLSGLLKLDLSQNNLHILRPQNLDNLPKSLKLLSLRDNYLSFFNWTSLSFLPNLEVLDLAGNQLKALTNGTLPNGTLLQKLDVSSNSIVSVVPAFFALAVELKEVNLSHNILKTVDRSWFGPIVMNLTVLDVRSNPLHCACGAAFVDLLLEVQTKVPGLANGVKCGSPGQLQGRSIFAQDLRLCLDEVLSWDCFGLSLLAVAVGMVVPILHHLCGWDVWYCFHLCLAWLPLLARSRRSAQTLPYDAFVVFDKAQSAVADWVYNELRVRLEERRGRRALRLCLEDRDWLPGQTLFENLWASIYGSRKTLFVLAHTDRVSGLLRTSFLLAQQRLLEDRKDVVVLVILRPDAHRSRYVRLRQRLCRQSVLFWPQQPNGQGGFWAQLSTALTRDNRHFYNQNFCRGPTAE

[2] = system: PBMC; test: Immunomodulatory activity in human PBMC assessed as induction of TNFalpha at 100 ug/ml after 24 hrs; format: functional, cell-based
In short: (§1)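 Human PBMCs plated at 5 × 10^6 cells/mL; compounds dissolved in PBS added at various concentrations, 37 °C for 24 h. Supernatant cytokines/chemokines quantified with human Luminex multiplex kit.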

[3] = system: PBMC; test: Immunomodulatory activity in human PBMC assessed as induction of IL12 at 100 ug/ml after 24 hrs; format: functional, cell-based; in short: as §1
[4] = system: Splenocyte; test: Immunomodulatory activity in C57BL/6 mouse splenocytes bearing TLR7 receptor assessed as IL12 release at 100 ug/ml after 24 hrs by ELISA; format: functional, cell-based
In short: (§2)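 C57BL/6 splenocytes in RPMI 1640 with 10% FBS, penicillin/streptomycin, 2 mM L-glutamine, plated at 5 × 10^6 cells/mL; compounds in PBS added, 37 °C for 24 h. Supernatant IL-12 and IL-6 by ELISA; representative of three independent experiments.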

[5] = system: PBMC; test: Immunomodulatory activity in human PBMC assessed as induction of IFN-alpha at 100 ug/ml after 24 hrs
[6] = molecular target: T2, Toll-like receptor 8 (Homo sapiens) (UniProt Q9NR97); test: Activation of human TLR8 expressed in HEK293XL assessed as fold induction of NF-kappaB activity at 50 ug/ml after 18 hrs by reporter gene assay relative to control
T2 sequence (whole entry): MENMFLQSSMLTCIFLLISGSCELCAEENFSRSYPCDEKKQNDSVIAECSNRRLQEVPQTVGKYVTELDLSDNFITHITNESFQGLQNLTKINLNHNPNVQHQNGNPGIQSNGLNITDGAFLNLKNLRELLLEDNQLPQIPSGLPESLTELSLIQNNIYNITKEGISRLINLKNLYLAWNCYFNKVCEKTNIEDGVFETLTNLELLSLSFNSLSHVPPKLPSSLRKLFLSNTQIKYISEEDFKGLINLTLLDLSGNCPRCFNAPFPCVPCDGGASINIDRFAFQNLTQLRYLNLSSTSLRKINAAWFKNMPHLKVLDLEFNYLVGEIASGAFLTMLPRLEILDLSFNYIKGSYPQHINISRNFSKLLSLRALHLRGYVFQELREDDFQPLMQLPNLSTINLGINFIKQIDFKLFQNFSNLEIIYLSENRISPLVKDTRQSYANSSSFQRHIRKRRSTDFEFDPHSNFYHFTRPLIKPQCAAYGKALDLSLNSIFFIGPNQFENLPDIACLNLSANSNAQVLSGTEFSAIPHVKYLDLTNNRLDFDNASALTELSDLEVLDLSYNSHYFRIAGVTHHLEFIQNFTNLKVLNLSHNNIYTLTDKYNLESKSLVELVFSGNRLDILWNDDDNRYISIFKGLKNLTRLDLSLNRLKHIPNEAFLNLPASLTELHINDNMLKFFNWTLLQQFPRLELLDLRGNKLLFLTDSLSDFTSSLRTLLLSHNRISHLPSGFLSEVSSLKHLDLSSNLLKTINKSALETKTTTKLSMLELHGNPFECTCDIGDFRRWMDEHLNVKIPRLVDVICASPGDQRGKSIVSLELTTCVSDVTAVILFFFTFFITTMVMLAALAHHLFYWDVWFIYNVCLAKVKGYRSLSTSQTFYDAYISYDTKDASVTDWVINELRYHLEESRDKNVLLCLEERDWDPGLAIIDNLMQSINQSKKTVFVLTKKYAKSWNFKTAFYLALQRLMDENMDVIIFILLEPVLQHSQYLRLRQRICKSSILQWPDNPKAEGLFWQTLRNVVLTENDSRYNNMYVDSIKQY
In short: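 HEK293 cells stably expressing human TLR7 or TLR8, transiently transfected with SEAP reporter plasmid; medium replaced, SIMRA compounds added, 18 h incubation. Supernatant SEAP measured by QuantiBlue; expressed as fold increase in NF-κB activity over PBS control. Tabulated data at 50 μg/mL, representative of three independent experiments.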

[7] = system: Splenocyte; test: Immunomodulatory activity in C57BL/6 mouse splenocytes bearing TLR7 receptor assessed as IL6 release at 100 ug/ml after 24 hrs by ELISA; format: functional, cell-based; in short: as §2
[8] = molecular target: Toll-like receptor 3 (Homo sapiens) (UniProt O15455); test: Activation of human TLR3 expressed in HEK293 assessed as induction of NF-kappaB activity reporter gene assay; format: cell-based
Toll-like receptor 3 (Homo sapiens), sequence (O15455 whole entry): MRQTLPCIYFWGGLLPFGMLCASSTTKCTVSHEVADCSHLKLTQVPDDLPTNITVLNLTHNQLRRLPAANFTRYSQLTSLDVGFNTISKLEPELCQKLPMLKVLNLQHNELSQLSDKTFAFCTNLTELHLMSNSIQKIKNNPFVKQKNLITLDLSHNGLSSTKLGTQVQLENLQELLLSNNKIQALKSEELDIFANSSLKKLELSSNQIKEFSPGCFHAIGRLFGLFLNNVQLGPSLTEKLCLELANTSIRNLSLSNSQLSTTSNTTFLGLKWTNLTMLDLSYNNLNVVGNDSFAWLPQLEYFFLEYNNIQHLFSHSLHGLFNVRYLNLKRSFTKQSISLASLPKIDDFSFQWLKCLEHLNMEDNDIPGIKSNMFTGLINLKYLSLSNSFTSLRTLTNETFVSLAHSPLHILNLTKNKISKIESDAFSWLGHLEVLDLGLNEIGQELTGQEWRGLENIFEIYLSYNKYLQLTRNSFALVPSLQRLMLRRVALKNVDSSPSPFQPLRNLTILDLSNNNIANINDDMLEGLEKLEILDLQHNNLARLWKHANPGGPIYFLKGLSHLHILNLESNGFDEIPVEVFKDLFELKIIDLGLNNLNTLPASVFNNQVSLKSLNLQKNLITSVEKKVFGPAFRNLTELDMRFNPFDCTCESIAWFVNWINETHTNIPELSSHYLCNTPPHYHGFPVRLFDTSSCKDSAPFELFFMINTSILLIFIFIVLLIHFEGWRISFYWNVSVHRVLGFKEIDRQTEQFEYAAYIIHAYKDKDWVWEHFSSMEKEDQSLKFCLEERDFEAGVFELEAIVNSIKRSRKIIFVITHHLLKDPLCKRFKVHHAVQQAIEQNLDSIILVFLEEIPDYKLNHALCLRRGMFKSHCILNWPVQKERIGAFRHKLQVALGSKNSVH

[9] = Metabolic stability in human serum assessed as full length product remaining after 10 mins by HPLC; format: ADME, cell-free; settings: read-out: Stability
In short: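 About 0.5 A260 units compound in 1% human serum in PBS, 37 °C; aliquot taken at 10 min, analysed by anion-exchange HPLC for percent intact full-length product.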

Activity [1]	Activity [4]	fold change (FC) [6]	Activity [7]	Activity [8]	remaining at 10 min [9] [%]	SMILES	Activity [2] [pg/mL]	Activity [3] [pg/mL]	IFN-alpha [5] [pg/mL]
inactive	Active	0.6	Active	inactive	75	Nc1ccn([C@@H]2O[C@H](CO)[C@@H](OP(=O)(S)OC[C@H]3O[C@@H](n4ccc(=O)[nH]c4=O)[C@H](O)[C@@H]3OP(=O)(S)OC[C@H]3O[C@@H](n4ccc5c(=O)[nH]c(N)nc54)[C@H](O)[C@@H]3OP(=O)(S)OC[C@H]3O[C@@H](n4cnc5c(N)ncnc54)[C@H](O)[C@@H]3OP(=O)(S)OC[C@H]3O[C@@H](n4ccc(N)nc4=O)[C@H](O)[C@@H]3OP(=O)(S)OC[C@H]3O[C@@H](n4ccc5c(=O)[nH]c(N)nc54)[C@H](O)[C@@H]3OP(=O)(S)OC[C@H]3O[C@@H](n4cnc5c(N)ncnc54)[C@H](O)[C@@H]3OP(=O)(S)OC[C@H]3O[C@@H](n4ccc5c(=O)[nH]c(N)nc54)[C@H](O)[C@@H]3OP(=O)(S)OC[C@H]3O[C@@H](n4ccc(N)nc4=O)[C@H](O)[C@@H]3OP(=O)(S)OC[C@H]3O[C@@H](n4ccc(=O)[nH]c4=O)[C@H](O)[C@@H]3OP(=O)(S)OC[C@H]3O[C@@H](n4ccc(=O)[nH]c4=O)[C@H](O)[C@@H]3OP(=O)(S)OCC(O)COP(=O)(S)O[C@H]3[C@@H](O)[C@H](n4ccc(=O)[nH]c4=O)O[C@@H]3COP(=O)(S)O[C@H]3[C@@H](O)[C@H](n4ccc(=O)[nH]c4=O)O[C@@H]3COP(=O)(S)O[C@H]3[C@@H](O)[C@H](n4ccc(N)nc4=O)O[C@@H]3COP(=O)(S)O[C@H]3[C@@H](O)[C@H](n4ccc5c(=O)[nH]c(N)nc54)O[C@@H]3COP(=O)(S)O[C@H]3[C@@H](O)[C@H](n4cnc5c(N)ncnc54)O[C@@H]3COP(=O)(S)O[C@H]3[C@@H](O)[C@H](n4ccc5c(=O)[nH]c(N)nc54)O[C@@H]3COP(=O)(S)O[C@H]3[C@@H](O)[C@H](n4ccc(N)nc4=O)O[C@@H]3COP(=O)(S)O[C@H]3[C@@H](O)[C@H](n4cnc5c(N)ncnc54)O[C@@H]3COP(=O)(S)O[C@H]3[C@@H](O)[C@H](n4ccc5c(=O)[nH]c(N)nc54)O[C@@H]3COP(=O)(S)O[C@H]3[C@@H](O)[C@H](n4ccc(=O)[nH]c4=O)O[C@@H]3COP(=O)(S)O[C@H]3[C@@H](O)[C@H](n4ccc(N)nc4=O)O[C@@H]3CO)[C@H]2O)c(=O)n1 (stereo partly drawn)	33.4	519	106
inactive	Active	0.9	Active	inactive	78	Nc1ccn([C@@H]2O[C@H](COP(=O)(S)O[C@H]3[C@@H](O)[C@H](n4cnc5c(N)ncnc54)O[C@@H]3CO)[C@@H](OP(=O)(S)OC[C@H]3O[C@@H](n4ccc5c(=O)[nH]c(N)nc54)[C@H](O)[C@@H]3OP(=O)(S)OC[C@H]3O[C@@H](n4ccc(N)nc4=O)[C@H](O)[C@@H]3OP(=O)(S)OC[C@H]3O[C@@H](n4ccc(=O)[nH]c4=O)[C@H](O)[C@@H]3OP(=O)(S)OC[C@H]3O[C@@H](n4ccc5c(=O)[nH]c(N)nc54)[C@H](O)[C@@H]3OP(=O)(S)OC[C@H]3O[C@@H](n4cnc5c(N)ncnc54)[C@H](O)[C@@H]3OP(=O)(S)OC[C@H]3O[C@@H](n4ccc5c(=O)[nH]c(N)nc54)[C@H](O)[C@@H]3OP(=O)(S)OC[C@H]3O[C@@H](n4ccc(N)nc4=O)[C@H](O)[C@@H]3OP(=O)(S)OC[C@H]3O[C@@H](n4ccc(=O)[nH]c4=O)[C@H](O)[C@@H]3OP(=O)(S)OC[C@H]3O[C@@H](n4ccc(=O)[nH]c4=O)[C@H](O)[C@@H]3OP(=O)(S)OCC(O)COP(=O)(S)O[C@H]3[C@@H](O)[C@H](n4ccc(=O)[nH]c4=O)O[C@@H]3COP(=O)(S)O[C@H]3[C@@H](O)[C@H](n4ccc(=O)[nH]c4=O)O[C@@H]3COP(=O)(S)O[C@H]3[C@@H](O)[C@H](n4ccc(N)nc4=O)O[C@@H]3COP(=O)(S)O[C@H]3[C@@H](O)[C@H](n4ccc5c(=O)[nH]c(N)nc54)O[C@@H]3COP(=O)(S)O[C@H]3[C@@H](O)[C@H](n4cnc5c(N)nc(N)nc54)O[C@@H]3COP(=O)(S)O[C@H]3[C@@H](O)[C@H](n4ccc5c(=O)[nH]c(N)nc54)O[C@@H]3COP(=O)(S)O[C@H]3[C@@H](O)[C@H](n4ccc(=O)[nH]c4=O)O[C@@H]3COP(=O)(S)O[C@H]3[C@@H](O)[C@H](n4ccc(N)nc4=O)O[C@@H]3COP(=O)(S)O[C@H]3[C@@H](O)[C@H](n4ccc5c(=O)[nH]c(N)nc54)O[C@@H]3COP(=O)(S)O[C@H]3[C@@H](O)[C@H](n4ccc(N)nc4=O)O[C@@H]3COP(=O)(S)O[C@H]3[C@@H](O)[C@H](n4cnc5c(N)ncnc54)O[C@@H]3CO)[C@H]2O)c(=O)n1 (stereo partly drawn)	1410	2240	188
